Key:
Format in all cases: functional
[1] = tested on: OVCAR-8; assay: Anticancer activity against human OVCAR8 cells assessed as cell growth at 10^-5 M after 48 hrs by SRB assay; conditions: OVCAR-8, 48 h, read-out: Activity
[2] = tested on: A498; assay: Anticancer activity against human A498 cells assessed as cell growth at 10^-5 M after 48 hrs by SRB assay; conditions: A498, 48 h, read-out: Activity
In short: (§1)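 NCI-60 single-dose screen at one concentration. Cells grown in RPMI 1640 with 5% FBS and 2 mM L-glutamine, plated at 5000–40,000 cells/well, and pre-incubated 24 h at 37 °C in 5% CO2 before DMSO-dissolved drug was added. Cells fixed with TCA, SRB-stained, absorbance read at 515 nm. Percent growth calculated against time-zero and untreated control plates.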

[3] = tested on: MCF7; assay: Anticancer activity against human MCF7 cells assessed as cell growth at 10^-5 M after 48 hrs by SRB assay; conditions: MCF7, 48 h, read-out: Activity; in short: as §1
[4] = tested on: UACC-62; assay: Anticancer activity against human UACC62 cells assessed as cell growth at 10^-5 M after 48 hrs by SRB assay; conditions: UACC-62, 48 h, read-out: Activity
In short: (§2)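 NCI-60 single-dose screen: cells in RPMI 1640 with 5% FBS and 2 mM L-glutamine, plated at 5000–40,000 cells/well by doubling time, and preincubated 24 h at 37 °C. Compound given at one concentration from DMSO stock. Cells TCA-fixed and SRB-stained, absorbance at 515 nm. Percent growth relative to time-zero and untreated controls; inhibition % = 100 − growth %.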

[5] = tested on: OVCAR-3; assay: Anticancer activity against human OVCAR3 cells assessed as cell growth at 10^-5 M after 48 hrs by SRB assay; conditions: OVCAR-3, 48 h, read-out: Activity
[6] = tested on: NCI-H23; assay: Anticancer activity against human NCI-H23 cells assessed as cell growth at 10^-5 M after 48 hrs by SRB assay; conditions: NCI-H23, 48 h, read-out: Activity
[7] = tested on: MOLT-4; assay: Anticancer activity against human MOLT4 cells assessed as cell growth at 10^-5 M after 48 hrs by SRB assay; conditions: MOLT-4, 48 h, read-out: Activity
[8] = tested on: COLO 205; assay: Anticancer activity against human COLO205 cells assessed as cell growth at 10^-5 M after 48 hrs by SRB assay; conditions: COLO 205, 48 h, read-out: Activity; in short: as §1
[9] = tested on: T47D; assay: Anticancer activity against human T47D cells assessed as cell growth at 10^-5 M after 48 hrs by SRB assay; conditions: read-out: Activity; in short: as §2
[10] = tested on: SK-OV-3; assay: Anticancer activity against human SKOV3 cells assessed as cell growth at 10^-5 M after 48 hrs by SRB assay; conditions: SK-OV-3, 48 h, read-out: Activity
[11] = tested on: SF-268; assay: Anticancer activity against human SF268 cells assessed as cell growth at 10^-5 M after 48 hrs by SRB assay; conditions: SF-268, 48 h, read-out: Activity
[12] = tested on: MDA-MB-231; assay: Anticancer activity against human MDA-MB-231 cells assessed as cell growth at 10^-5 M after 48 hrs by SRB assay; conditions: MDA-MB-231, 48 h, read-out: Activity; in short: as §1
[13] = tested on: Malme-3M; assay: Anticancer activity against human MALME-3M cells assessed as cell growth at 10^-5 M after 48 hrs by SRB assay; conditions: read-out: Activity; in short: as §1
[14] = tested on: SNB-19; assay: Anticancer activity against human SNB19 cells assessed as cell growth at 10^-5 M after 48 hrs by SRB assay; conditions: SNB-19, 48 h, read-out: Activity
[15] = tested on: NCI-H322M; assay: Anticancer activity against human NCI-H322M cells assessed as cell growth at 10^-5 M after 48 hrs by SRB assay; conditions: read-out: Activity
[16] = tested on: SNB-75; assay: Anticancer activity against human SNB75 cells assessed as cell growth at 10^-5 M after 48 hrs by SRB assay; conditions: SNB-75, 48 h, read-out: Activity; in short: as §2
[17] = tested on: BT-549; assay: Anticancer activity against human BT549 cells assessed as cell growth at 10^-5 M after 48 hrs by SRB assay; conditions: BT-549, 48 h, read-out: Activity; in short: as §1
[18] = tested on: DU-145; assay: Anticancer activity against human DU145 cells assessed as cell growth at 10^-5 M after 48 hrs by SRB assay; conditions: DU-145, 48 h, read-out: Activity; in short: as §1
[19] = tested on: SN12C; assay: Anticancer activity against human SN12C cells assessed as cell growth at 10^-5 M after 48 hrs by SRB assay; conditions: read-out: Activity
[20] = tested on: RXF 393; assay: Anticancer activity against human RXF393 cells assessed as cell growth at 10^-5 M after 48 hrs by SRB assay; conditions: RXF 393, 48 h, read-out: Activity
[21] = tested on: ACHN; assay: Anticancer activity against human ACHN cells assessed as cell growth at 10^-5 M after 48 hrs by SRB assay; conditions: read-out: Activity; in short: as §1
[22] = tested on: NCI-H460; assay: Anticancer activity against human NCI-H460 cells assessed as cell growth at 10^-5 M after 48 hrs by SRB assay; conditions: NCI-H460, 48 h, read-out: Activity
[23] = tested on: U-251; assay: Anticancer activity against human U251 cells assessed as cell growth at 10^-5 M after 48 hrs by SRB assay; conditions: U-251, 48 h, read-out: Activity; in short: as §2
[24] = tested on: M14; assay: Anticancer activity against human M14 cells assessed as cell growth at 10^-5 M after 48 hrs by SRB assay; conditions: M14, 48 h, read-out: Activity; in short: as §1
[25] = tested on: KM12; assay: Anticancer activity against human KM12 cells assessed as cell growth at 10^-5 M after 48 hrs by SRB assay; conditions: KM12, 48 h, read-out: Activity; in short: as §1
[26] = tested on: MDA-MB-468; assay: Anticancer activity against human MDA-MB-468 cells assessed as cell growth at 10^-5 M after 48 hrs by SRB assay; conditions: MDA-MB-468, 48 h, read-out: Activity
[27] = tested on: OVCAR-5; assay: Anticancer activity against human OVCAR5 cells assessed as cell growth at 10^-5 M after 48 hrs by SRB assay; conditions: OVCAR-5, 48 h, read-out: Activity
[28] = tested on: NCI/ADR-RES; assay: Anticancer activity against human NCI/ADR-RES cells assessed as cell growth at 10^-5 M after 48 hrs by SRB assay; conditions: read-out: Activity
[29] = tested on: HT-29; assay: Anticancer activity against human HT-29 cells assessed as cell growth at 10^-5 M after 48 hrs by SRB assay; conditions: HT-29, 48 h, read-out: Activity; in short: as §1
[30] = tested on: RPMI-8226; assay: Anticancer activity against human RPMI8226 cells assessed as cell growth at 10^-5 M after 48 hrs by SRB assay; conditions: RPMI-8226, 48 h, read-out: Activity
[31] = tested on: SK-MEL-28; assay: Anticancer activity against human SK-MEL-28 cells assessed as cell growth at 10^-5 M after 48 hrs by SRB assay; conditions: SK-MEL-28, 48 h, read-out: Activity
[32] = tested on: SF-539; assay: Anticancer activity against human SF539 cells assessed as cell growth at 10^-5 M after 48 hrs by SRB assay; conditions: SF-539, 48 h, read-out: Activity

Structure (SMILES)	growth at 10 µM [2] [%]	growth at 10 µM [3] [%]	growth at 10 µM [4] [%]	growth at 10 µM [5] [%]	growth at 10 µM [6] [%]	growth at 10 µM [7] [%]	growth at 10 µM [8] [%]	growth at 10 µM [9] [%]	growth at 10 µM [10] [%]	growth at 10 µM [11] [%]	growth at 10 µM [12] [%]	growth at 10 µM [13] [%]	growth at 10 µM [14] [%]	growth at 10 µM [15] [%]	growth at 10 µM [16] [%]	growth at 10 µM [17] [%]	growth at 10 µM [18] [%]	growth at 10 µM [19] [%]	growth at 10 µM [20] [%]	growth at 10 µM [21] [%]	also measured
O=C(NCCNc1nccc(-c2c(-c3cccc(O)c3)nc3sccn23)n1)c1ccc(N2CCOCC2)c(C(F)(F)F)c1	47.8	58.7	5.88	89.1	85.4	57	43.4	60.1	66.4	79.1	64.9	-4.27	109	102	58	53.8	94.9	76	57.6	60.8	growth at 10 µM [1]: 72.8%; growth at 10 µM [22]: 66.9%; growth at 10 µM [23]: 82%; growth at 10 µM [24]: 19.1%; growth at 10 µM [25]: 77.5%; growth at 10 µM [26]: 50.2%; growth at 10 µM [27]: 91.2%; growth at 10 µM [28]: 95.4%; growth at 10 µM [29]: 68.6%; growth at 10 µM [30]: 58.8%; growth at 10 µM [31]: 42.8%; growth at 10 µM [32]: 77.8%
O=C(NCCNc1nccc(-c2c(-c3cccc(O)c3)nc3sccn23)n1)c1ccccc1O	104	37	0.53	60.2	57.4	46.2	66.5	61.8	60.5	62.5	48.4	14.6	90.2	72.3	40.6	45.7	67.2	48	50.9	46.1	growth at 10 µM [1]: 41.3%; growth at 10 µM [22]: 57%; growth at 10 µM [23]: 61.6%; growth at 10 µM [24]: 16.7%; growth at 10 µM [25]: 46.7%; growth at 10 µM [26]: 52%; growth at 10 µM [27]: 88.7%; growth at 10 µM [28]: 73.6%; growth at 10 µM [29]: 49.2%; growth at 10 µM [30]: 11.6%; growth at 10 µM [31]: 41.4%; growth at 10 µM [32]: 61.9%
O=C(NCCNc1nccc(-c2c(-c3cccc(O)c3)nc3sccn23)n1)c1cccc(C(F)(F)F)c1	84.5	75.3	3.21	89.8	81	61.5	71.1	69.5	84.2	86.7	76.2	0.75	116	103	73.8	88	91.4	83.2	79.9	66	growth at 10 µM [22]: 85.7%; growth at 10 µM [23]: 84.8%; growth at 10 µM [24]: 17.5%; growth at 10 µM [25]: 81%; growth at 10 µM [26]: 70.5%; growth at 10 µM [27]: 113%; growth at 10 µM [28]: 98.3%; growth at 10 µM [29]: 81.1%; growth at 10 µM [30]: 44.2%; growth at 10 µM [31]: 38.5%; growth at 10 µM [32]: 100%
